Our source for the IC50 and Stability values is ChEMBL document CHEMBL1817574, “Development of novel conformation-constrained cytotoxic derivatives of cheliensisin A by embedment of small heterocycles” (Eur J Med Chem, 2011).

The subject of the first series is HL-60. The experiment in a line: Cytotoxicity against human HL60 cells after 48 hrs by MTT assay. It counts as functional, cell-based. The settings on record: HL-60, 48 h. Summed up: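 Log-phase HL-60 cells were seeded at 1.25 × 10⁵ cells/mL and treated in four replicates across various concentrations for 48 h. MTT (5 mg/mL solution) was then added and incubated a further 4 h. The wells were then solubilised with 10% SDS–5% isobutanol–0.012 mol/L HCl before the colorimetric read-out.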
For orientation: Formazan colour is commonly taken as a measure of viable cells.
For `C/C=C\c1nc([C@H]2OC(=O)C=C[C@@H]2OC(C)=O)c(-c2ccccc2)o1`, the 50% inhibitory concentration (IC50) (in general, the point on the concentration scale where inhibition reaches its midpoint) is more than 40 µM.

Compound `CC(=O)O[C@H]1C=CC(=O)O[C@@H]1c1nc(-c2ccccc2)oc1-c1ccccc1` yielded an IC50 of 2.59 µM.

In turn, `CC(=O)O[C@H]1C=CC(=O)O[C@@H]1[C@H](NC(=O)c1ccccc1)[C@H](O)c1ccccc1` came in with an IC50 of more than 40 µM.

`CC(=O)O[C@H]1C=CC(=O)O[C@@H]1[C@@H](NC(=O)Cc1ccccc1)[C@H](O)c1ccccc1` returned a half-maximal inhibitory concentration (IC50) of 5.19 µM.

Consider `CC(=O)O[C@H]1C=CC(=O)O[C@@H]1[C@@H](NC(=O)/C=C/c1ccccc1)[C@H](O)c1ccccc1`, for which the half-inhibitory concentration (IC50) was more than 40 µM.

`CC(=O)O[C@H]1C=CC(=O)O[C@@H]1/C=C/c1ccccc1`: the half-maximal inhibitory concentration (IC50) turned out to be 2.68 µM.

Compound `CC(=O)O[C@H]1C=CC(=O)O[C@@H]1[C@@H](O)[C@@H](Nc1ccccc1)c1ccccc1` gave an IC50 of more than 40 µM.

For `CC(=O)O[C@H]1C=CC(=O)O[C@@H]1[C@@H](O)[C@H](O)c1ccccc1`, the IC50 was more than 40 µM.

Compound `CC(=O)O[C@H]1C=CC(=O)O[C@H]1[C@H]1OC(C)(C)O[C@@H]1c1ccccc1` showed an IC50 of more than 40 µM.

`CC(=O)O[C@H]1C=CC(=O)O[C@H]1[C@H]1OC(=O)O[C@@H]1c1ccccc1`: the IC50 is more than 40 µM.

As to `CC(=O)O[C@H]1C=CC(=O)O[C@H]1[C@H]1O[C@@H]1c1ccccc1` [CHELIENSISIN A], inhibition was half-maximal at 1.97 µM (IC50).

For a further series, the system named is SMMC-7721. Briefly: Cytotoxicity against human SMMC7721 cells after 48 hrs by MTT assay. It counts as functional, cell-based. The conditions noted are these: SMMC-7721, 48 h.
Regarding `C/C=C\c1nc([C@H]2OC(=O)C=C[C@@H]2OC(C)=O)c(-c2ccccc2)o1`, the 50% inhibitory concentration (IC50) is more than 40 µM.

Turning to `CC(=O)O[C@H]1C=CC(=O)O[C@@H]1c1nc(-c2ccccc2)oc1-c1ccccc1`, the IC50 turned out to be 15.7 µM.

For the compound `CC(=O)O[C@H]1C=CC(=O)O[C@@H]1[C@H](NC(=O)c1ccccc1)[C@H](O)c1ccccc1`, the concentration for half-maximal inhibition (IC50) was more than 40 µM.

Turning to `CC(=O)O[C@H]1C=CC(=O)O[C@@H]1[C@@H](NC(=O)Cc1ccccc1)[C@H](O)c1ccccc1`, the IC50 is more than 40 µM.

`CC(=O)O[C@H]1C=CC(=O)O[C@@H]1[C@@H](NC(=O)/C=C/c1ccccc1)[C@H](O)c1ccccc1` came in with an IC50 of more than 40 µM.

The compound `CC(=O)O[C@H]1C=CC(=O)O[C@@H]1/C=C/c1ccccc1` registered an IC50 of 29 µM.

In the case of `CC(=O)O[C@H]1C=CC(=O)O[C@@H]1[C@@H](O)[C@@H](Nc1ccccc1)c1ccccc1`, the IC50 was more than 40 µM.

The compound `CC(=O)O[C@H]1C=CC(=O)O[C@@H]1[C@@H](O)[C@H](O)c1ccccc1` came in with an IC50 of more than 40 µM.

Compound `CC(=O)O[C@H]1C=CC(=O)O[C@H]1[C@H]1OC(C)(C)O[C@@H]1c1ccccc1` showed an IC50 of more than 40 µM.

In the case of `CC(=O)O[C@H]1C=CC(=O)O[C@H]1[C@H]1OC(=O)O[C@@H]1c1ccccc1`, the IC50 was more than 40 µM.

In turn, `CC(=O)O[C@H]1C=CC(=O)O[C@H]1[C@H]1O[C@@H]1c1ccccc1` [CHELIENSISIN A] came in with an IC50 of 4.7 µM.

System in a further series: not listed separately
Briefly: Chemical stability of the compound in 0.1 M phosphate buffer at pH 7.0 at 0.1 mg/mL after 12 hrs by HPLC analysis. It counts as physicochemical. The settings on record: pH 7, 12 h.
Consider `CC(=O)O[C@H]1C=CC(=O)O[C@@H]1/C=C/c1ccccc1`, for which the Stability entry is on record as “Stable”.

Regarding `CC(=O)O[C@H]1C=CC(=O)O[C@H]1[C@H]1O[C@@H]1c1ccccc1` [CHELIENSISIN A], the Stability entry was “Stable”.

In the next series the test system is A549. The experiment in a line: Cytotoxicity against human A549 cells after 48 hrs by MTT assay. It counts as functional, cell-based. The settings on record: A549, 48 h.
Regarding `C/C=C\c1nc([C@H]2OC(=O)C=C[C@@H]2OC(C)=O)c(-c2ccccc2)o1`, the IC50 is more than 40 µM.

On to `CC(=O)O[C@H]1C=CC(=O)O[C@@H]1c1nc(-c2ccccc2)oc1-c1ccccc1`, for which the 50% inhibitory concentration (IC50) came out at 14.7 µM.

As for `CC(=O)O[C@H]1C=CC(=O)O[C@@H]1[C@H](NC(=O)c1ccccc1)[C@H](O)c1ccccc1`, the IC50 was more than 40 µM.

As for `CC(=O)O[C@H]1C=CC(=O)O[C@@H]1[C@@H](NC(=O)Cc1ccccc1)[C@H](O)c1ccccc1`, the IC50 is more than 40 µM.

Take `CC(=O)O[C@H]1C=CC(=O)O[C@@H]1[C@@H](NC(=O)/C=C/c1ccccc1)[C@H](O)c1ccccc1`: the IC50 was more than 40 µM.

Consider `CC(=O)O[C@H]1C=CC(=O)O[C@@H]1/C=C/c1ccccc1`, for which half-maximal inhibition (IC50) was put at 38.8 µM.

`CC(=O)O[C@H]1C=CC(=O)O[C@@H]1[C@@H](O)[C@@H](Nc1ccccc1)c1ccccc1` gave an IC50 of more than 40 µM.

For `CC(=O)O[C@H]1C=CC(=O)O[C@@H]1[C@@H](O)[C@H](O)c1ccccc1`, the IC50 is more than 40 µM.

The compound `CC(=O)O[C@H]1C=CC(=O)O[C@H]1[C@H]1OC(C)(C)O[C@@H]1c1ccccc1` returned an IC50 of more than 40 µM.

In turn, `CC(=O)O[C@H]1C=CC(=O)O[C@H]1[C@H]1OC(=O)O[C@@H]1c1ccccc1` came in with an IC50 of more than 40 µM.

Consider `CC(=O)O[C@H]1C=CC(=O)O[C@H]1[C@H]1O[C@@H]1c1ccccc1` [CHELIENSISIN A], for which the IC50 came to 5.99 µM.

The next series concerns PANC-1. Briefly: Cytotoxicity against human PANC1 cells after 48 hrs by MTT assay. Type of series: functional, cell-based. The settings on record: PANC-1, 48 h.
Take `C/C=C\c1nc([C@H]2OC(=O)C=C[C@@H]2OC(C)=O)c(-c2ccccc2)o1`: the IC50 was more than 40 µM.

`CC(=O)O[C@H]1C=CC(=O)O[C@@H]1c1nc(-c2ccccc2)oc1-c1ccccc1` showed an IC50 of 13.9 µM.

Compound `CC(=O)O[C@H]1C=CC(=O)O[C@@H]1[C@H](NC(=O)c1ccccc1)[C@H](O)c1ccccc1` showed an IC50 of more than 40 µM.

As to `CC(=O)O[C@H]1C=CC(=O)O[C@@H]1[C@@H](NC(=O)Cc1ccccc1)[C@H](O)c1ccccc1`, the IC50 is more than 40 µM.

In turn, `CC(=O)O[C@H]1C=CC(=O)O[C@@H]1[C@@H](NC(=O)/C=C/c1ccccc1)[C@H](O)c1ccccc1` registered an IC50 of more than 40 µM.

On to `CC(=O)O[C@H]1C=CC(=O)O[C@@H]1/C=C/c1ccccc1`, for which the midpoint of inhibition, the IC50, lay at 7.95 µM.

On to `CC(=O)O[C@H]1C=CC(=O)O[C@@H]1[C@@H](O)[C@@H](Nc1ccccc1)c1ccccc1`, for which the IC50 was more than 40 µM.

As to `CC(=O)O[C@H]1C=CC(=O)O[C@@H]1[C@@H](O)[C@H](O)c1ccccc1`, the half-inhibitory concentration (IC50) is more than 40 µM.

Take `CC(=O)O[C@H]1C=CC(=O)O[C@H]1[C@H]1OC(C)(C)O[C@@H]1c1ccccc1`: the IC50 is more than 40 µM.

Turning to `CC(=O)O[C@H]1C=CC(=O)O[C@H]1[C@H]1OC(=O)O[C@@H]1c1ccccc1`, the IC50 was more than 40 µM.

Turning to `CC(=O)O[C@H]1C=CC(=O)O[C@H]1[C@H]1O[C@@H]1c1ccccc1` [CHELIENSISIN A], the midpoint of inhibition, the IC50, lay at 25.7 µM.

The next series has as its system SK-BR-3. Briefly: Cytotoxicity against human SKBR3 cells after 48 hrs by MTT assay. It counts as functional, cell-based. The conditions noted are these: SK-BR-3, 48 h.
`C/C=C\c1nc([C@H]2OC(=O)C=C[C@@H]2OC(C)=O)c(-c2ccccc2)o1` showed a concentration for half-maximal inhibition (IC50) of more than 40 µM.

`CC(=O)O[C@H]1C=CC(=O)O[C@@H]1c1nc(-c2ccccc2)oc1-c1ccccc1` had an IC50 of 12 µM.

Compound `CC(=O)O[C@H]1C=CC(=O)O[C@@H]1[C@H](NC(=O)c1ccccc1)[C@H](O)c1ccccc1` showed an IC50 of more than 40 µM.

In the case of `CC(=O)O[C@H]1C=CC(=O)O[C@@H]1[C@@H](NC(=O)Cc1ccccc1)[C@H](O)c1ccccc1`, the IC50 is 38.8 µM.

For `CC(=O)O[C@H]1C=CC(=O)O[C@@H]1[C@@H](NC(=O)/C=C/c1ccccc1)[C@H](O)c1ccccc1`, the IC50 was more than 40 µM.

Take `CC(=O)O[C@H]1C=CC(=O)O[C@@H]1/C=C/c1ccccc1`: the IC50 is 4.63 µM.

`CC(=O)O[C@H]1C=CC(=O)O[C@@H]1[C@@H](O)[C@@H](Nc1ccccc1)c1ccccc1` returned an IC50 of more than 40 µM.

In turn, `CC(=O)O[C@H]1C=CC(=O)O[C@@H]1[C@@H](O)[C@H](O)c1ccccc1` had an IC50 of more than 40 µM.

`CC(=O)O[C@H]1C=CC(=O)O[C@H]1[C@H]1OC(C)(C)O[C@@H]1c1ccccc1` displayed an IC50 of more than 40 µM.

For `CC(=O)O[C@H]1C=CC(=O)O[C@H]1[C@H]1OC(=O)O[C@@H]1c1ccccc1`, the IC50 is more than 40 µM.

`CC(=O)O[C@H]1C=CC(=O)O[C@H]1[C@H]1O[C@@H]1c1ccccc1` [CHELIENSISIN A] came in with an IC50 of 20.3 µM.
